{
  "source": "ChEMBL document CHEMBL1147918",
  "about": "“Novel 5-substituted 1-pyrazolol analogues of ibotenic acid: synthesis and pharmacology at glutamate receptors” (Bioorg Med Chem, 2007)",
  "key": {"[1]": {"experiment": "Displacement of [3H]KA from KA receptor in rat cortical membrane", "format": "cell membranes", "method_in_brief": "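Native kainate receptor binding on rat brain membranes (Ransom and Stec preparation) using 5 nM [3H]KA. Means of at least three to four independent experiments, reported as pIC50 or pKi ± SEM.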"}, "[2]": {"target": "Metabotropic glutamate receptor 4 (Rattus norvegicus, UniProt P31423)", "sequence (P31423 whole entry)": "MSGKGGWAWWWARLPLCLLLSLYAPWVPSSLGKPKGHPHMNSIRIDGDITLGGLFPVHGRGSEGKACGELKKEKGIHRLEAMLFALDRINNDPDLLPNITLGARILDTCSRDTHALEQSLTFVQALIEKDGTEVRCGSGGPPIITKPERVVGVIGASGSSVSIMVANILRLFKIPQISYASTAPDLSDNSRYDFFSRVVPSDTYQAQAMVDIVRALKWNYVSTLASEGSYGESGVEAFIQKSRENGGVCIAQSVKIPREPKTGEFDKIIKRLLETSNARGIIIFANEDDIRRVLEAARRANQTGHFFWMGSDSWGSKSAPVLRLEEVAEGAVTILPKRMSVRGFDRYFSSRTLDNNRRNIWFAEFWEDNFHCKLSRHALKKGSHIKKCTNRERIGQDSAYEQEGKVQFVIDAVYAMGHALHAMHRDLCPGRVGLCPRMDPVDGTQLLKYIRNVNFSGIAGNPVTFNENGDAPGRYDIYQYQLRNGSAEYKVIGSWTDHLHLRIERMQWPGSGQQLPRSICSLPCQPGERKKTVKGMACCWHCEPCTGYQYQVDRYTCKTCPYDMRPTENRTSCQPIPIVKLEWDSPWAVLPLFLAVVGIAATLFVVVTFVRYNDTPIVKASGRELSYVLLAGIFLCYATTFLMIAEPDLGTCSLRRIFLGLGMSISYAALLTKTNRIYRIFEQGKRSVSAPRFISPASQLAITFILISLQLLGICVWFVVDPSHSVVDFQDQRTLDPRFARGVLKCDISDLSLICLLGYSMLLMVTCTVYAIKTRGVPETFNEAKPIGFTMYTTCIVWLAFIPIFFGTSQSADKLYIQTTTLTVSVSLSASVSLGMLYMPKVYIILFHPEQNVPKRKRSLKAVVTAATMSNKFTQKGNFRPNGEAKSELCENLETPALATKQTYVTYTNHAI", "experiment": "Agonist activity at rat mGluR4 receptor expressed in CHO cells assessed as effect on intracellular cAMP level", "format": "functional, cell-based", "method_in_brief": "(§1)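 Means of at least three independent experiments, expressed as pEC50 or pKi ± SEM.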"}, "[3]": {"experiment": "Displacement of [3H]AMPA from AMPA receptor in rat cortical membrane", "format": "cell membranes", "method_in_brief": "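Rat brain membranes prepared per Ransom and Stec; native AMPA receptor affinity measured with 5 nM [3H]AMPA. Means of at least three to four independent experiments; values as pIC50 or pKi ± SEM.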"}, "Glutamate NMDA receptor": {"target": "Glutamate NMDA receptor", "experiment": "Displacement of [3H]CGP39653 from NMDA receptor in rat cortical membrane", "format": "cell membranes", "method_in_brief": "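NMDA receptor affinity on rat brain membranes prepared per Ransom and Stec, radioligand 2 nM [3H]CGP39653. Means of at least three to four independent experiments; pIC50 or pKi ± SEM.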"}, "[4]": {"target": "T1, Metabotropic glutamate receptor 1 (Rattus norvegicus, UniProt P23385)", "T1 sequence (P23385 whole entry)": "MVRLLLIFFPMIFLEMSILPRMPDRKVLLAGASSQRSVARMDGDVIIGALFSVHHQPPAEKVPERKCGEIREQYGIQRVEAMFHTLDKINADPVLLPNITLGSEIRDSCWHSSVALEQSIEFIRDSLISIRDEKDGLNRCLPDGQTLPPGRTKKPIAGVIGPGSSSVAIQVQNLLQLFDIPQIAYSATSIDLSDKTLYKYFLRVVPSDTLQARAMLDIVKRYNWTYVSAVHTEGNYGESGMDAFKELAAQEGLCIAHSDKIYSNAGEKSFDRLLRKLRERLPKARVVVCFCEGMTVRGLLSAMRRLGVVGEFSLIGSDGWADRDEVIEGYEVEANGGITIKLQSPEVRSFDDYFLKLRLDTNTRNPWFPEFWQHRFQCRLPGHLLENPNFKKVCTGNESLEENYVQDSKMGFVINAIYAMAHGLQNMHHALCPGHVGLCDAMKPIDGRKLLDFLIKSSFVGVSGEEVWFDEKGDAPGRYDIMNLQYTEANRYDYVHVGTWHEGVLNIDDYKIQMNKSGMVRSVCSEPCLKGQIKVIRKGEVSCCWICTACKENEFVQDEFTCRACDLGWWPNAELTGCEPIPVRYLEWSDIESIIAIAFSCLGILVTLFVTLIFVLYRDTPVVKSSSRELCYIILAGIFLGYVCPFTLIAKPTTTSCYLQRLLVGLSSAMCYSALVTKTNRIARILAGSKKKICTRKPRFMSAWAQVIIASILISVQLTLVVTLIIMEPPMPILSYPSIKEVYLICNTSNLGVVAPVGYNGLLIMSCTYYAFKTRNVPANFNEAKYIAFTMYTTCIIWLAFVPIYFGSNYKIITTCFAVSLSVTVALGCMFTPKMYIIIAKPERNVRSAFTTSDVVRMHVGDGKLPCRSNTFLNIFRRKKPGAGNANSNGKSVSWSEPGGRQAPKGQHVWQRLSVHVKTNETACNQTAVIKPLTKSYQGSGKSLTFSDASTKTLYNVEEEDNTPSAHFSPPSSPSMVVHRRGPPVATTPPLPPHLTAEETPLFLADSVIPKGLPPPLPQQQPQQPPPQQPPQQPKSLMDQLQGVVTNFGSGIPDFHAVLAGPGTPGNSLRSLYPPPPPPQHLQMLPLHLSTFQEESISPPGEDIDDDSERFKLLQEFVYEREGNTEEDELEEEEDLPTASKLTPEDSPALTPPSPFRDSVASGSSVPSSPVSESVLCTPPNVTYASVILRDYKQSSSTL", "experiment": "Agonist activity at rat mGluR1a receptor expressed in CHO cells assessed as effect on intracellular calcium level", "format": "functional, cell-based", "method_in_brief": "as §1"}, "[5]": {"target": "T2, Metabotropic glutamate receptor 2 (Rattus norvegicus, UniProt P31421)", "T2 sequence (P31421 whole entry)": "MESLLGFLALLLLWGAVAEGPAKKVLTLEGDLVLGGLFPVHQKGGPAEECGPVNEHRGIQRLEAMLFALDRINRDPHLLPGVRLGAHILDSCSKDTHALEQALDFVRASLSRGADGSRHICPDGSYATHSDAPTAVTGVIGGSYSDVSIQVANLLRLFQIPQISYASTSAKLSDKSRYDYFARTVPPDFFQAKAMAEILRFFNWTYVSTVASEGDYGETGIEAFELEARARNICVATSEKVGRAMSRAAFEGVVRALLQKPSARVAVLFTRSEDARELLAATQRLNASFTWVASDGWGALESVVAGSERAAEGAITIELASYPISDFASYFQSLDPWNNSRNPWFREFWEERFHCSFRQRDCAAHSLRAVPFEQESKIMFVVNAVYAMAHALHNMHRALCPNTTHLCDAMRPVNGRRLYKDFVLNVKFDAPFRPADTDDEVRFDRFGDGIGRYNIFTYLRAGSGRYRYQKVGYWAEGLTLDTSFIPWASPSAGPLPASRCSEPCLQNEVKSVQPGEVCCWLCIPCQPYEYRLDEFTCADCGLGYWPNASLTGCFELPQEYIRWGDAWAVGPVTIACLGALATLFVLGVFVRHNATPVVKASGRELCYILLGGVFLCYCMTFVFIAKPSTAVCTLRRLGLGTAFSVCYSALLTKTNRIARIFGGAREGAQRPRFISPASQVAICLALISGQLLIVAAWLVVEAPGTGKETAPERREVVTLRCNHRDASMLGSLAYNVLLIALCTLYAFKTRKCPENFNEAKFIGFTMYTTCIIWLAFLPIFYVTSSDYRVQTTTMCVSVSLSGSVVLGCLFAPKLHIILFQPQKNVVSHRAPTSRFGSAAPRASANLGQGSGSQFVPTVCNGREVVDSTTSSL", "experiment": "(§2) Agonist activity at rat mGluR2 receptor expressed in CHO cells assessed as effect on intracellular cAMP level", "format": "functional, cell-based", "conditions": "for pEC50: read-out: EC50; for EC50: read-out: Log EC50 (converted)", "method_in_brief": "as §1"}, "[6]": {"target": "T1, Metabotropic glutamate receptor 1", "experiment": "Antagonist activity at rat mGluR1a receptor expressed in CHO cells assessed as effect on intracellular calcium level", "format": "functional, cell-based", "conditions": "for pKi: read-out: Ki", "method_in_brief": "as §1"}, "[7]": {"target": "T2, Metabotropic glutamate receptor 2", "experiment": "Antagonist activity at rat mGluR2 receptor expressed in CHO cells assessed as effect on intracellular cAMP level", "format": "functional, cell-based", "method_in_brief": "as §1"}, "[8]": {"target": "Metabotropic glutamate receptor 2 (Rattus norvegicus) (UniProt P31421)", "sequence (P31421 19-872 limits assumed)": "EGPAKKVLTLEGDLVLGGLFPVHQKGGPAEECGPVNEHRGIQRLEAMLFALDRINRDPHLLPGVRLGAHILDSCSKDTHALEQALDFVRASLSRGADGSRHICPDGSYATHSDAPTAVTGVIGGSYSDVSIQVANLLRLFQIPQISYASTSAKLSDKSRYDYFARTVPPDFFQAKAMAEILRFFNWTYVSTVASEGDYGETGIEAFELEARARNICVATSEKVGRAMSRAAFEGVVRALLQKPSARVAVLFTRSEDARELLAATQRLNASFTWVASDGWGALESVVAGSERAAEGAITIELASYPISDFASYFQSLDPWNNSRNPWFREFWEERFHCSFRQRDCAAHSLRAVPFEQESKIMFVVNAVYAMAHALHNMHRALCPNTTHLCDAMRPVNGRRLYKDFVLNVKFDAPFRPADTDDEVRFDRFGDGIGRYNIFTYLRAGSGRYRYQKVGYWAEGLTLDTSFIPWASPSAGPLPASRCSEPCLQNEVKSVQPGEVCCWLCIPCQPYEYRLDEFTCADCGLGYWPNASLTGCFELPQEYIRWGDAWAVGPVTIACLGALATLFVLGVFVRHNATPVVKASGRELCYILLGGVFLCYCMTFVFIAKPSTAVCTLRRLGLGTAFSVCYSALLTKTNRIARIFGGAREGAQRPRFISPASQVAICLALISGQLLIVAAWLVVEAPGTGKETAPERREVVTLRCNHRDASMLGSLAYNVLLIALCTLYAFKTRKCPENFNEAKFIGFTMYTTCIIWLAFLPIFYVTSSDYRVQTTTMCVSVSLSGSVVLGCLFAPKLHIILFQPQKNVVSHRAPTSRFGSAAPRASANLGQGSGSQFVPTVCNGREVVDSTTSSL", "experiment": "as §2", "format": "functional, cell-based", "method_in_brief": "as §1"}},
  "note": "pEC50, pIC50, pKi: −log10 of the molar value.",
  "data": [
    {"smiles": "NC(C(=O)O)c1cnn(O)c1C(c1ccccc1)c1ccccc1", "note": "(racemic)", "values": [
      {"measurement": "pIC50", "setting": "[1]", "result": 4.33},
      {"measurement": "Log IC50", "setting": "[1]", "result": -4.33},
      {"measurement": "pEC50", "setting": "[2]", "result": "< 3.00"},
      {"measurement": "pIC50", "setting": "[3]", "result": "< 4.00"},
      {"measurement": "pKi", "setting": "Glutamate NMDA receptor", "result": "< 4.00"},
      {"measurement": "pEC50", "setting": "[4]", "result": "< 3.00"},
      {"measurement": "pEC50", "setting": "[5]", "result": "< 3.00"}
    ]},
    {"smiles": "CCCCCc1c(C(N)C(=O)O)cnn1O", "note": "(racemic)", "values": [
      {"measurement": "pIC50", "setting": "[1]", "result": "< 4.00"},
      {"measurement": "pEC50", "setting": "[2]", "result": "< 3.00"},
      {"measurement": "pIC50", "setting": "[3]", "result": "< 4.00"},
      {"measurement": "pKi", "setting": "Glutamate NMDA receptor", "result": "< 4.00"},
      {"measurement": "pEC50", "setting": "[4]", "result": "< 3.00"},
      {"measurement": "pEC50", "setting": "[5]", "result": "< 3.00"}
    ]},
    {"smiles": "CCCCc1c(C(N)C(=O)O)cnn1O", "note": "(racemic)", "values": [
      {"measurement": "pIC50", "setting": "[1]", "result": "< 4.00"},
      {"measurement": "pEC50", "setting": "[2]", "result": "< 3.00"},
      {"measurement": "pIC50", "setting": "[3]", "result": "< 4.00"},
      {"measurement": "pKi", "setting": "Glutamate NMDA receptor", "result": "< 4.00"},
      {"measurement": "pEC50", "setting": "[4]", "result": "< 3.00"},
      {"measurement": "pEC50", "setting": "[5]", "result": "< 3.00"}
    ]},
    {"smiles": "NC(C(=O)O)c1cnn(O)c1CCc1ccccc1", "note": "(racemic)", "values": [
      {"measurement": "pIC50", "setting": "[1]", "result": "< 4.00"},
      {"measurement": "pKi", "setting": "[6]", "result": 3.64},
      {"measurement": "Ki", "setting": "[6]; read-out: Log Ki (converted)", "result": 195, "unit": "µM"},
      {"measurement": "pEC50", "setting": "[2]", "result": "< 3.00"},
      {"measurement": "pIC50", "setting": "[3]", "result": "< 4.00"},
      {"measurement": "pKi", "setting": "Glutamate NMDA receptor", "result": "< 4.00"},
      {"measurement": "pEC50", "setting": "[5]", "result": "< 3.00"}
    ]},
    {"smiles": "NC(C(=O)O)c1cnn(O)c1Cc1ccccc1", "note": "(racemic)", "values": [
      {"measurement": "pIC50", "setting": "[1]", "result": "< 4.00"},
      {"measurement": "pEC50", "setting": "[2]", "result": "< 3.00"},
      {"measurement": "pIC50", "setting": "[3]", "result": "< 4.00"},
      {"measurement": "pKi", "setting": "[7]", "result": 3.92},
      {"measurement": "pKi", "setting": "Glutamate NMDA receptor", "result": 4.17},
      {"measurement": "pEC50", "setting": "[4]", "result": "< 3.00"}
    ]},
    {"smiles": "NC(C(=O)O)c1cnn(O)c1Br", "note": "(racemic)", "values": [
      {"measurement": "pIC50", "setting": "[1]", "result": "< 4.00"},
      {"measurement": "pEC50", "setting": "[2]", "result": "< 3.00"},
      {"measurement": "pIC50", "setting": "[3]", "result": "< 4.00"},
      {"measurement": "pKi", "setting": "Glutamate NMDA receptor", "result": 4.60},
      {"measurement": "pEC50", "setting": "[4]", "result": "< 3.00"},
      {"measurement": "Activity", "setting": "[8]", "result": 43, "unit": "%"},
      {"measurement": "pEC50", "setting": "[5]", "result": 3.77},
      {"measurement": "EC50", "setting": "[5]", "result": 151, "unit": "µM"}
    ]},
    {"smiles": "CCCc1c(C(N)C(=O)O)cnn1O", "note": "(racemic)", "values": [
      {"measurement": "pIC50", "setting": "[1]", "result": "< 4.00"},
      {"measurement": "pEC50", "setting": "[2]", "result": "< 3.00"},
      {"measurement": "pIC50", "setting": "[3]", "result": "< 4.00"},
      {"measurement": "pKi", "setting": "Glutamate NMDA receptor", "result": "< 4.00"},
      {"measurement": "pEC50", "setting": "[4]", "result": "< 3.00"},
      {"measurement": "pEC50", "setting": "[5]", "result": 4.14},
      {"measurement": "EC50", "setting": "[5]", "result": 67.6, "unit": "µM"}
    ]},
    {"smiles": "NC(C(=O)O)c1cnn(O)c1CC1CCCCC1", "note": "(racemic)", "values": [
      {"measurement": "pIC50", "setting": "[1]", "result": "< 4.00"},
      {"measurement": "pEC50", "setting": "[2]", "result": "< 3.00"},
      {"measurement": "pIC50", "setting": "[3]", "result": "< 4.00"},
      {"measurement": "pKi", "setting": "[7]", "result": 4.49},
      {"measurement": "pKi", "setting": "Glutamate NMDA receptor", "result": "< 4.00"},
      {"measurement": "pEC50", "setting": "[4]", "result": "< 3.00"}
    ]},
    {"smiles": "NC(C(=O)O)c1cnn(O)c1-c1ccccc1", "note": "(racemic)", "values": [
      {"measurement": "pIC50", "setting": "[1]", "result": "< 4.00"},
      {"measurement": "pEC50", "setting": "[2]", "result": "< 3.00"},
      {"measurement": "pIC50", "setting": "[3]", "result": "< 4.00"},
      {"measurement": "pKi", "setting": "[7]", "result": 3.74},
      {"measurement": "pKi", "setting": "Glutamate NMDA receptor", "result": "< 4.00"},
      {"measurement": "pEC50", "setting": "[4]", "result": "< 3.00"}
    ]},
    {"smiles": "NC(C(=O)O)c1cnn(O)c1CC1CC1", "note": "(racemic)", "values": [
      {"measurement": "pIC50", "setting": "[1]", "result": "< 4.00"},
      {"measurement": "pEC50", "setting": "[2]", "result": "< 3.00"},
      {"measurement": "pIC50", "setting": "[3]", "result": "< 4.00"},
      {"measurement": "pKi", "setting": "Glutamate NMDA receptor", "result": 4.46},
      {"measurement": "Log Ki", "setting": "Glutamate NMDA receptor", "result": -4.47},
      {"measurement": "pEC50", "setting": "[4]", "result": "< 3.00"},
      {"measurement": "pEC50", "setting": "[5]", "result": "< 3.00"}
    ]},
    {"smiles": "NC(C(=O)O)c1cnn(O)c1CCCc1ccccc1", "note": "(racemic)", "values": [
      {"measurement": "pIC50", "setting": "[1]", "result": "< 4.00"},
      {"measurement": "pKi", "setting": "[6]", "result": 3.59},
      {"measurement": "pEC50", "setting": "[2]", "result": "< 3.00"},
      {"measurement": "pIC50", "setting": "[3]", "result": "< 4.00"},
      {"measurement": "pKi", "setting": "[7]", "result": 4.17},
      {"measurement": "pKi", "setting": "Glutamate NMDA receptor", "result": 4.27}
    ]},
    {"smiles": "CCc1c(C(N)C(=O)O)cnn1O", "note": "(racemic)", "values": [
      {"measurement": "pIC50", "setting": "[1]", "result": "< 4.00"},
      {"measurement": "pEC50", "setting": "[2]", "result": "< 3.00"},
      {"measurement": "pIC50", "setting": "[3]", "result": "< 4.00"},
      {"measurement": "pKi", "setting": "Glutamate NMDA receptor", "result": 4.49},
      {"measurement": "pEC50", "setting": "[4]", "result": "< 3.00"},
      {"measurement": "pEC50", "setting": "[5]", "result": 4.24}
    ]}
  ]
}
